This is an account of results in ChEMBL document CHEMBL1177787, “In vitro and in vivo antimalarial evaluation of semi-synthetic derivatives of gomphostenin” (Bioorg Med Chem Lett, 2010).

Assay [1] concerns Plasmodium falciparum. The assay is described as follows: Antiplasmodial activity against chloroquine-sensitive Plasmodium falciparum MRC2 infected in human erythrocytes after 24 hrs by Giemsa staining. The assay is classed as functional, organism-based. The note with it: MRC2, 24 h. The method, boiled down:
(§1)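 Parasites grown in human B(+) erythrocytes in RPMI-1640 with 25 mM HEPES, 10% human AB(+) serum, 0.2% sodium bicarbonate, 5% CO2. Ring-stage cultures synchronized, parasitemia set to 1–1.5% with fresh RBC. Twofold serial dilutions (ethanol stock, final ethanol ≤0.5%), duplicate wells, 37 °C for 24 h. Giemsa smears: schizonts per 100 asexual parasites; inhibition = (1 − Nt/Nc) × 100; IC50 derived.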

Assay [2] deals with Plasmodium falciparum. The assay is described as follows: Antiplasmodial activity against chloroquine-resistant Plasmodium falciparum RKL9 after 24 hrs by Giemsa staining. The assay is classed as functional, organism-based. To be noted: RKL9, 24 h. The method, boiled down: as §1
For assay [3], the system named is Plasmodium berghei. Description: Antimalarial activity against chloroquine-sensitive Plasmodium berghei ANKA infected in Swiss mice (Mus musculus) assessed as parasitaemia at 50 mg/kg, perorally for 4 days measured on day 5. Format: functional. To be noted: route oral. The essentials:
(§2)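 Four-day suppressive test: Swiss albino mice inoculated i.p. on day 0 with 0.2 ml infected blood carrying about 1 × 10⁷ P. berghei ANKA parasitized RBC. Compounds suspended in saline with 0.5% Tween-80 and given orally from shortly after inoculation, day 0–3. Groups of five mice; the vehicle group was the negative control. Tail-blood thin films were read on day 4 (fifth day), counting parasitized cells per 600 erythrocytes.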

Assay [4] deals with Plasmodium berghei. Description: Antimalarial activity against chloroquine-sensitive Plasmodium berghei ANKA infected in Swiss mice (Mus musculus) assessed as suppression of parasitaemia at 100 mg/kg, perorally for 4 days measured on day 5 relative to control. Format: functional. To be noted: route oral. The essentials: as §2
Assay [5] deals with Plasmodium berghei. The assay is described as follows: Antimalarial activity against chloroquine-sensitive Plasmodium berghei ANKA infected in Swiss mice (Mus musculus) assessed as suppression of parasitaemia at 150 mg/kg, perorally for 4 days measured on day 5 relative to control. The assay is classed as functional. The note with it: route oral. The essentials:
as §2

In assay [6] the test system is Plasmodium berghei. The assay is described as follows: Antimalarial activity against chloroquine-sensitive Plasmodium berghei ANKA infected in Swiss mice (Mus musculus) assessed as suppression of parasitaemia at 50 mg/kg, perorally for 4 days measured on day 5 relative to control. The assay is classed as functional. To be noted: route oral. The method, boiled down: as §2

Assay [7] relates to Plasmodium berghei. The assay is described as follows: Antimalarial activity against chloroquine-sensitive Plasmodium berghei ANKA infected in Swiss mice (Mus musculus) assessed as parasitaemia at 100 mg/kg, perorally for 4 days measured on day 5. To be noted: route oral. Format: functional. The essentials: as §2
The subject of assay [8] is Plasmodium berghei. Description: Antimalarial activity against chloroquine-sensitive Plasmodium berghei ANKA infected in Swiss mice (Mus musculus) assessed as parasitaemia at 150 mg/kg, perorally for 4 days measured on day 5. Format: functional. To be noted: route oral. The method, boiled down: as §2
Assay [9] relates to Plasmodium berghei. Description: Antimalarial activity against chloroquine-sensitive Plasmodium berghei ANKA infected in Swiss mice (Mus musculus) assessed as suppression of parasitaemia at 5 mg/kg, perorally for 4 days measured on day 5 relative to control. Format: functional. To be noted: route oral. The essentials: as §2
Assay [10] has as its system Plasmodium berghei. The assay is described as follows: Antimalarial activity against chloroquine-sensitive Plasmodium berghei ANKA infected in Swiss mice (Mus musculus) assessed as parasitaemia at 5 mg/kg, perorally for 4 days measured on day 5. Format: functional. To be noted: route oral. The method, boiled down:
as §2

The term IC50 denotes the concentration that gives 50% inhibition. A higher IC50 goes with weaker potency in that assay. As for `CC1=CC(=O)C[C@H]2[C@](C)(CCC3=CCOC3=O)[C@H](COC(=O)C(C)(C)C)CC[C@]12C`, the IC50 was determined as 78.5 µM in [1] and 84.9 µM in [2].
The like results for `CC1=CC(=O)C[C@H]2[C@](C)(CCC3=CCOC3=O)[C@H](COS(=O)(=O)c3ccc(C)cc3)CC[C@]12C` were, in that order, 26.1 µM and 45.8 µM.
Consider `CC1=CC(=O)C[C@H]2[C@](C)(CCC3=CCOC3=O)[C@H](COS(C)(=O)=O)CC[C@]12C`, for which the IC50 in assay [1] was 69.9 µM; in [2] it was 73.3 µM.
As a reminder, the inhibition in vivo is the drop in the measured response relative to a control, in per cent. `CC1=CC(=O)C[C@H]2[C@](C)(CCC3=CCOC3=O)[C@H](COCc3ccc(F)cc3)CC[C@]12C`: the IC50 came out at 8.3 µM in [1] and 8.1 µM in [2]. For the same compound, the Activity in assay [3] is 26.4%; in [7], 22.3%; in [8], 10.3%. Besides, the inhibition in vivo at 100 mg/kg in assay [4] is 33.2%. In addition, the inhibition in vivo at 150 mg/kg in assay [5] stood at 69.4%. Besides, the inhibition in vivo at 50 mg/kg in [6] was 21.7%.
Regarding `CCN(CC)CCCC(C)Nc1ccnc2cc(Cl)ccc12.O=P(O)(O)O.O=P(O)(O)O` (configuration not stated) [CHLOROQUINE PHOSPHATE], in assay [9], the inhibition in vivo at 5 mg/kg came to 96.8%. Moreover, in assay [10], the Activity stood at 1.07%.
On to `CC1=CC(=O)C[C@H]2[C@](C)(CCC3=CCOC3=O)[C@H](COCc3ccc(C(F)(F)F)cc3)CC[C@]12C`, for which the IC50 amounted to 4.8 µM in assay [1] and 4.4 µM in assay [2]. The results for the Activity in assay [3], in [7] and in [8] were 17.5%, 12.4% and 11.5%, respectively. In assay [4], the inhibition in vivo at 100 mg/kg turned out to be 63.2%. Moreover, the inhibition in vivo at 150 mg/kg in [5] turned out to be 65.9%. Further, the inhibition in vivo at 50 mg/kg in [6] worked out at 48.4%.
Take `COc1ccc(COC(=O)OC[C@@H]2CC[C@]3(C)C(C)=CC(=O)C[C@H]3[C@]2(C)CCC2=CCOC2=O)cc1`: the figures for the IC50 in assay [1] and in [2] were 37.6 µM and 47.7 µM, respectively.
For the compound `CC1=CC(=O)C[C@H]2[C@](C)(CCC3=CCOC3=O)[C@H](COC(=O)OCc3ccccc3)CC[C@]12C`, the IC50 in assay [1] was found to be 42.2 µM; in assay [2], 43.9 µM.
Regarding `COC[C@@H]1CC[C@]2(C)C(C)=CC(=O)C[C@H]2[C@]1(C)CCC1=CCOC1=O`, the figures for the IC50 in assay [1] and in assay [2] were 94.4 µM and 88.9 µM, respectively.
The like results for `CC1=CC(=O)C[C@H]2[C@](C)(CCC3=CCOC3=O)[C@H](COCc3ccc(Cl)cc3)CC[C@]12C` were, in that order, 14 µM and 18.8 µM.
